Results published in ChEMBL document CHEMBL5661979, “Pharmacological inhibition of BMK1 suppresses tumor growth through promyelocytic leukemia protein” (Cancer Cell, 2010).

Legend:
[1] = molecular target: Calcium/calmodulin-dependent protein kinase kinase 1 (Homo sapiens, UniProt Q8N5S9); assay: Inhibition of CAMKK1 in human HeLa cells lysate at 2 uM pre incubated for 15 mins followed by ADP acyl phosphate probe addition and measured after 10 mins by LC-MS/MS analysis relative to control; type: subcellular; conditions: time 25.0 min
Chain of Calcium/calmodulin-dependent protein kinase kinase 1 (Q8N5S9 whole entry, looked up, the tested form may be a part): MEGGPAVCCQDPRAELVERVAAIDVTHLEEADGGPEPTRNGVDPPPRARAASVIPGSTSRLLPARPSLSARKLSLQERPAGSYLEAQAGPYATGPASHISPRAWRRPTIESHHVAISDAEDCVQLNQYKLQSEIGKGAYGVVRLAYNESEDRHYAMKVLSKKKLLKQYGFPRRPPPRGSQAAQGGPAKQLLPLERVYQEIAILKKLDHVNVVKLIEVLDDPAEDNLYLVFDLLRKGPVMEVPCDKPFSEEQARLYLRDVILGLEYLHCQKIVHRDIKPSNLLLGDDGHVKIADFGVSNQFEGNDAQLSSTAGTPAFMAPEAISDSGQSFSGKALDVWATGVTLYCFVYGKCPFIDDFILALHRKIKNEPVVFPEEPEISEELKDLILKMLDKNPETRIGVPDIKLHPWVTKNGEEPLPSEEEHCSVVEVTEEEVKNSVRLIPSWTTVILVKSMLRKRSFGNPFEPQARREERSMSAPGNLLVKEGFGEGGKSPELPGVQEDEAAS
Method in brief: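 KiNativ profiling in HeLa lysate (5 mg/mL total protein). Lysate incubated 15 min with inhibitor at 50, 10, 2, 0.8 or 0 μM. ATP or ADP acylphosphate probe then added (5 μM final) and reacted 10 min. Reaction stopped with urea and analysed by targeted MS, using up to four fragment ions per kinase peptide-probe conjugate. % inhibition taken against untreated lysate. Run in duplicate.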

[2] = molecular target: Serine/threonine-protein kinase PLK1 (Homo sapiens, UniProt P53350); assay: Inhibition of PLK1 K1 site in human HeLa cells lysate pre incubated for 15 mins followed by ATP acyl phosphate probe addition and measured after 10 mins by LC-MS/MS analysis; type: subcellular
[3] = molecular target: Tyrosine-protein kinase ABL (Homo sapiens, UniProt P00519+P42684); assay: Inhibition of ABL1/2 in human HeLa cells lysate at 2 uM pre incubated for 15 mins followed by ATP acyl phosphate probe addition and measured after 10 mins by LC-MS/MS analysis relative to control; type: subcellular; conditions: time 25.0 min
Method in brief: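 HeLa cell lysates (5 mg/mL total protein) were preincubated with inhibitor at 0, 0.8, 2, 10 or 50 μM for 15 min. ATP or ADP acylphosphate probe was then added (5 μM final) for 10 min, and reactions were stopped with urea. Up to four fragment ions per kinase probe-peptide were quantified by targeted MS. % inhibition was taken relative to untreated lysate. Run in duplicate.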

[4] = molecular target: Phosphatidylinositol 4-kinase alpha (Homo sapiens, UniProt P42356); assay: Inhibition of PIK4CA in human HeLa cells lysate at 50 uM pre incubated for 15 mins followed by ATP acyl phosphate probe addition and measured after 10 mins by LC-MS/MS analysis relative to control; type: subcellular; conditions: time 25.0 min
Chain of Phosphatidylinositol 4-kinase alpha (P42356 whole entry, looked up): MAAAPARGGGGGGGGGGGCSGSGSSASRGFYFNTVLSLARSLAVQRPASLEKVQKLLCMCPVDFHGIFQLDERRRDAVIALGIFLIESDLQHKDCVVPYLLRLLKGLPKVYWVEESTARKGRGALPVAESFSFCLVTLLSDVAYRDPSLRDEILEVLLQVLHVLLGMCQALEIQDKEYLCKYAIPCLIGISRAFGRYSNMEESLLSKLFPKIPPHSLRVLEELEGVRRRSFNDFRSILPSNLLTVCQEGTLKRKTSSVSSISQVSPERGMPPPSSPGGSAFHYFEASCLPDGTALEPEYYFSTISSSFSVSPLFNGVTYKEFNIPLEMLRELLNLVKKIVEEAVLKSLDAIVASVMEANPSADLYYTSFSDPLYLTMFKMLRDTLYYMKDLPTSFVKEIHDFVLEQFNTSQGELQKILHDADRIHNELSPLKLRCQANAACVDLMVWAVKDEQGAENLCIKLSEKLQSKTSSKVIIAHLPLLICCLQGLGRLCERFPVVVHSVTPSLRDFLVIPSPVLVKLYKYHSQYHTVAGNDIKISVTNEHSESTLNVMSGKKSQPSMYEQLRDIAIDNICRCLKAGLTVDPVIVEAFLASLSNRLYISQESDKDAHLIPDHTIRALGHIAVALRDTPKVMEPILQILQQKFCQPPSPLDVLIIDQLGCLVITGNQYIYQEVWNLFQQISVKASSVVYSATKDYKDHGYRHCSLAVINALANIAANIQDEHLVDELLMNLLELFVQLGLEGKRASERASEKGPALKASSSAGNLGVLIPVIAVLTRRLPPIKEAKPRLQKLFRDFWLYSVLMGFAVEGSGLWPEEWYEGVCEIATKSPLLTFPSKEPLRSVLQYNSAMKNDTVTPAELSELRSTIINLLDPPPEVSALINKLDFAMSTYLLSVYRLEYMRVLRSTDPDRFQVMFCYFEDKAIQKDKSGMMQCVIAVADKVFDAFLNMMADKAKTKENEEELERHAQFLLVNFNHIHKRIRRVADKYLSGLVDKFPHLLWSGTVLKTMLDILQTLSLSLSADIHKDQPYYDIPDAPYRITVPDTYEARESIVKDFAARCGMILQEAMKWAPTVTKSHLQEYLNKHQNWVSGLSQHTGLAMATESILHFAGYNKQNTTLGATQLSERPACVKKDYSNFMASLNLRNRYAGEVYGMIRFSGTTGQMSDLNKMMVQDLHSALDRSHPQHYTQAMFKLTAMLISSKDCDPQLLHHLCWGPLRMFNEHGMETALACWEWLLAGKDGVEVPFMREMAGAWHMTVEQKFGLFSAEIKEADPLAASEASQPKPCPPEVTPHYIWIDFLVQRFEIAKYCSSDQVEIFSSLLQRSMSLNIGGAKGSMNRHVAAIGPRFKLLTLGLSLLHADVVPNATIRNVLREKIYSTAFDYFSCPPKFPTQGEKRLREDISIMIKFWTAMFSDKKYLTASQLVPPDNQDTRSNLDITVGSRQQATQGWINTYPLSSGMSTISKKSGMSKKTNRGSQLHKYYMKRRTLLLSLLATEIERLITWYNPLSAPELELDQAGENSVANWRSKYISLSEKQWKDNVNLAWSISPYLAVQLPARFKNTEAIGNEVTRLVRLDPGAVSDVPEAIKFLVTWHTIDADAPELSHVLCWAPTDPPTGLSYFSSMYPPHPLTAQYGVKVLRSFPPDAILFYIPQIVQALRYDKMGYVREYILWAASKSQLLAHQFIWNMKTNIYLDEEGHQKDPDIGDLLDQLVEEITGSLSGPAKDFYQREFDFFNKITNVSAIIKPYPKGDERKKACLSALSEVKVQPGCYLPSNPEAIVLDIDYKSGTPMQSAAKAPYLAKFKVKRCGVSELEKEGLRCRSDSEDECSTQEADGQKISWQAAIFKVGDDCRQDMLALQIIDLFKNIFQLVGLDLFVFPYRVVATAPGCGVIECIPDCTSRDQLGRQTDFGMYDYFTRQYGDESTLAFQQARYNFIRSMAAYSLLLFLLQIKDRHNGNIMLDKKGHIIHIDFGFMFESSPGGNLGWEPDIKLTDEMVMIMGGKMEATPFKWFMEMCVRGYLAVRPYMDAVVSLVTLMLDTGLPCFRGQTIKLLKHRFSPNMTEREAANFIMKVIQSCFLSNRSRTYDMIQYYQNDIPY

[5] = molecular target: Interleukin-1 receptor-associated kinase 1 (Homo sapiens, UniProt P51617); assay: Inhibition of IRAK1 in human HeLa cells lysate at 50 uM pre incubated for 15 mins followed by ATP acyl phosphate probe addition and measured after 10 mins by LC-MS/MS analysis relative to control; type: subcellular; conditions: time 25.0 min
[6] = molecular target: T1, Mixed lineage kinase domain-like protein (Homo sapiens) (UniProt Q8NB16); assay: Inhibition of MLKL in human HeLa cells lysate at 50 uM pre incubated for 15 mins followed by ADP acyl phosphate probe addition and measured after 10 mins by LC-MS/MS analysis relative to control; type: subcellular; conditions: time 25.0 min
T1 sequence (whole entry): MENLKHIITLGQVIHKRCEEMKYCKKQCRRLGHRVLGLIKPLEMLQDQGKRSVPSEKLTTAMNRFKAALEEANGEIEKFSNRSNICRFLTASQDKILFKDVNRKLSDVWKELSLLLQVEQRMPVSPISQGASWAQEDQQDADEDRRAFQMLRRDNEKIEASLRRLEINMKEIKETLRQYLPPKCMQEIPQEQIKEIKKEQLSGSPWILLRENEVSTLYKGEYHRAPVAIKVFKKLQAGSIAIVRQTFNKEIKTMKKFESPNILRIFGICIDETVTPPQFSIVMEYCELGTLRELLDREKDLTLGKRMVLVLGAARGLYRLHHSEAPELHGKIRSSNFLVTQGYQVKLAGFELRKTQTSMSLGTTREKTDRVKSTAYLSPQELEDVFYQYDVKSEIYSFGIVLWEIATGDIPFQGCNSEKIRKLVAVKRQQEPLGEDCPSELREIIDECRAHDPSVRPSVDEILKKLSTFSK

[7] = molecular target: Serine/threonine-protein kinase Nek9 (Homo sapiens, UniProt Q8TD19); assay: Inhibition of NEK9 in human HeLa cells lysate pre incubated for 15 mins followed by ATP acyl phosphate probe addition and measured after 10 mins by LC-MS/MS analysis; type: subcellular
Chain of Serine/threonine-protein kinase Nek9 (Q8TD19 whole entry): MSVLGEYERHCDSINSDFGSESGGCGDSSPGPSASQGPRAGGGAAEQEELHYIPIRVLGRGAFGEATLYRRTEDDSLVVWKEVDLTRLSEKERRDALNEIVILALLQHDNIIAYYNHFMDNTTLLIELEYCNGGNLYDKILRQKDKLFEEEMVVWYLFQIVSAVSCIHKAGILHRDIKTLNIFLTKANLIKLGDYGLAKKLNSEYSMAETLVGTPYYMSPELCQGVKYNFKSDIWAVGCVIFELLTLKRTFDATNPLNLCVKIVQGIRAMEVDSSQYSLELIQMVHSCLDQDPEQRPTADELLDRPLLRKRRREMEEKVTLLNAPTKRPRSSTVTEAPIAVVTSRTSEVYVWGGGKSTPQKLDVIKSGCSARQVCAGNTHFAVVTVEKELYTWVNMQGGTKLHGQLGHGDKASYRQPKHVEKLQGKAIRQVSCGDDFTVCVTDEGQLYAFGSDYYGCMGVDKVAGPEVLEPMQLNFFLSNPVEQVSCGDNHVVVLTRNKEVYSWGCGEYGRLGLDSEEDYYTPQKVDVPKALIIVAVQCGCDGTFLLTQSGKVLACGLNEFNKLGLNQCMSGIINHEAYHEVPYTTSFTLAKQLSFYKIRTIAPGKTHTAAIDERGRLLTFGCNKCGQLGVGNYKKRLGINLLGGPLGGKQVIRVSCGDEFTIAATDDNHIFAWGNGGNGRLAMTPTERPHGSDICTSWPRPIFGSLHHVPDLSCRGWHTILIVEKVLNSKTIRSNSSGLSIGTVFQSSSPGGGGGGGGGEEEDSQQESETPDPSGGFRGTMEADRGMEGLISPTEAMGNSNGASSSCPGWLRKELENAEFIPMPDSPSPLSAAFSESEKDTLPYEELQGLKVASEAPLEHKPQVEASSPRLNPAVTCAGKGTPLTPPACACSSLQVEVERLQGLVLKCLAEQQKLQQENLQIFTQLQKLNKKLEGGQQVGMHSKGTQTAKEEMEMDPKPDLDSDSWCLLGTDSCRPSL

[8] = molecular target: DNA-dependent protein kinase catalytic subunit (Homo sapiens, UniProt P78527); assay: Inhibition of PRKDC in human HeLa cells lysate at 50 uM pre incubated for 15 mins followed by ATP acyl phosphate probe addition and measured after 10 mins by LC-MS/MS analysis relative to control; type: subcellular; conditions: time 25.0 min
[9] = molecular target: Serine/threonine-protein kinase D3 (Homo sapiens, UniProt O94806); assay: Inhibition of PKD3 in human HeLa cells lysate pre incubated for 15 mins followed by ADP acyl phosphate probe addition and measured after 10 mins by LC-MS/MS analysis; type: subcellular
Chain of Serine/threonine-protein kinase D3 (O94806 whole entry): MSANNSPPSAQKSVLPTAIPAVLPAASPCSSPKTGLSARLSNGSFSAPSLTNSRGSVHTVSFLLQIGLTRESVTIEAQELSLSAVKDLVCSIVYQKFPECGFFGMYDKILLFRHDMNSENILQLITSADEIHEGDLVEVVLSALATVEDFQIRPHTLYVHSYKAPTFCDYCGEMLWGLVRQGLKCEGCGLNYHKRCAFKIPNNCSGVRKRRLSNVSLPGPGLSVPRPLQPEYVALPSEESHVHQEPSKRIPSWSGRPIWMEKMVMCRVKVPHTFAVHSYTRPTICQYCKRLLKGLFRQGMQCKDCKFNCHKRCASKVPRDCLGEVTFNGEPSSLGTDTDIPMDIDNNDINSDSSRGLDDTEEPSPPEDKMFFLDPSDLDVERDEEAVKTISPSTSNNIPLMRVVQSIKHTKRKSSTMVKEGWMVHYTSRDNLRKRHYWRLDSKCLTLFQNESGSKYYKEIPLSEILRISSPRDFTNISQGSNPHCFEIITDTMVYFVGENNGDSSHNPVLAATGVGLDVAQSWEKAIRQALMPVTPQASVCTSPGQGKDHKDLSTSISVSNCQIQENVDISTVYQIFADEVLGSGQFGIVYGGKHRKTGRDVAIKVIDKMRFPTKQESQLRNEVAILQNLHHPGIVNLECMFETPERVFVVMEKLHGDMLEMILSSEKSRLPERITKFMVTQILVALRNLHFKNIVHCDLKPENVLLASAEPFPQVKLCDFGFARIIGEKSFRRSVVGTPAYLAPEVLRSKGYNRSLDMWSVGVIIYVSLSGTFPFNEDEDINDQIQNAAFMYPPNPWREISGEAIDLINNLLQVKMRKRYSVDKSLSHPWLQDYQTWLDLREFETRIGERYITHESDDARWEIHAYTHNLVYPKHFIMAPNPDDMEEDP

[10] = molecular target: Cyclin-dependent kinase 12 (Homo sapiens, UniProt Q9NYV4); assay: Inhibition of CRK7 in human HeLa cells lysate pre incubated for 15 mins followed by ADP acyl phosphate probe addition and measured after 10 mins by LC-MS/MS analysis; type: subcellular
[11] = molecular target: Serine/threonine-protein kinase Nek8 (Homo sapiens) (UniProt Q86SG6); assay: Inhibition of NEK8 in human HeLa cells lysate at 2 uM pre incubated for 15 mins followed by ADP acyl phosphate probe addition and measured after 10 mins by LC-MS/MS analysis relative to control; type: subcellular; conditions: time 25.0 min
[12] = molecular target: EKC/KEOPS complex subunit TP53RK (Homo sapiens, UniProt Q96S44); assay: Inhibition of PRPK in human HeLa cells lysate pre incubated for 15 mins followed by ADP acyl phosphate probe addition and measured after 10 mins by LC-MS/MS analysis; type: subcellular
Chain of EKC/KEOPS complex subunit TP53RK (Q96S44 whole entry, one chain of several): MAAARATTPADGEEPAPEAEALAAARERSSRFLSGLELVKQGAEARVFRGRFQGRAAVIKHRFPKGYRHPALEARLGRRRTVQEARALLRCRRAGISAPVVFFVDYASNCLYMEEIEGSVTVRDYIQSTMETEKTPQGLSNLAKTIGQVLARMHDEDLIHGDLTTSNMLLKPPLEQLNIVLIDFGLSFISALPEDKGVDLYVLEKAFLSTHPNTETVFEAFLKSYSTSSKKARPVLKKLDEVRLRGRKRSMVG

[13] = molecular target: T2, Phosphatidylinositol 5-phosphate 4-kinase type-2 gamma (Homo sapiens) (UniProt Q8TBX8); assay: Inhibition of PIP5K2C LIP1 site in human HeLa cells lysate at 50 uM pre incubated for 15 mins followed by ATP acyl phosphate probe addition and measured after 10 mins by LC-MS/MS analysis relative to control; type: subcellular; conditions: time 25.0 min
T2 sequence (whole entry): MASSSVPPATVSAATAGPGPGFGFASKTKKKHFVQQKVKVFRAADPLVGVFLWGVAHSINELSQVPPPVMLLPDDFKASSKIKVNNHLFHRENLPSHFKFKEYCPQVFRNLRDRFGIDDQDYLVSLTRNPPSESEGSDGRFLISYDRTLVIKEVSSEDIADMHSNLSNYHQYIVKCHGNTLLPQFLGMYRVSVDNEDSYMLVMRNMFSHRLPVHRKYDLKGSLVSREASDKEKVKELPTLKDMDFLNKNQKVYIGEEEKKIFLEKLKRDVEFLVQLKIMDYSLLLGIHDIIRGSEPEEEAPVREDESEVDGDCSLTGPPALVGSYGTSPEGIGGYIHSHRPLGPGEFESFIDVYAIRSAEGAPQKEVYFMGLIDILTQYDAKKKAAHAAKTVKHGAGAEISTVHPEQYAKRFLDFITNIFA

[14] = molecular target: Interferon-induced, double-stranded RNA-activated protein kinase (Homo sapiens, UniProt P19525); assay: Inhibition of PKR in human HeLa cells lysate pre incubated for 15 mins followed by ATP acyl phosphate probe addition and measured after 10 mins by LC-MS/MS analysis; type: subcellular
[15] = Inhibition of CK1g1/g2/g3 in human HeLa cells lysate at 2 uM pre incubated for 15 mins followed by ADP acyl phosphate probe addition and measured after 10 mins by LC-MS/MS analysis relative to control; conditions: 25 min, condition cancer
[16] = molecular target: p38 delta/gamma (Homo sapiens) (UniProt O15264+P53778); assay: Inhibition of p38d/p38g in human HeLa cells lysate at 2 uM pre incubated for 15 mins followed by ATP acyl phosphate probe addition and measured after 10 mins by LC-MS/MS analysis relative to control; type: subcellular; conditions: time 25.0 min

## CCOc1cc(N2CCC(O)CC2)ccc1Nc1ncc2c(n1)N(C)c1ccccc1C(=O)N2C
[1]
  inhibition: -5.2%
[2]
  IC50: > 50 µM
[3]
  inhibition: 11.5%
[4]
  inhibition: 58%
[5]
  inhibition: -8.3%
[6]
  inhibition: -6.7%
[7]
  IC50: > 50 µM
[8]
  inhibition: -3.7%
[9]
  IC50: > 50 µM
[10]
  IC50: > 50 µM
[11]
  inhibition: 30.2%
[12]
  IC50: > 50 µM
[13]
  inhibition: 9.9%
[14]
  IC50: > 50 µM
[15]
  inhibition at 2 µM: 61.7%
[16]
  inhibition: 100%
